Measurements: ChEMBL document CHEMBL1125384, “Inhibitors of sterol synthesis. 3 beta,25-dihydroxy-5 alpha-cholest-8(14)-en-15-one, an active metabolite of 3 beta-hydroxy-5 alpha-cholest-8(14)-en-15-one” (J Med Chem, 1992)

Legend:
[1] = target: 3-hydroxy-3-methylglutaryl-coenzyme A reductase (Cricetulus griseus) (UniProt P00347); experiment: % control of HMG-CoA reductase activity in CHO-K1 cells at a concentration of 0.1 uM
[2] = target: T1, 3-hydroxy-3-methylglutaryl-coenzyme A reductase (Homo sapiens) (UniProt P04035); experiment: % control of HMG-CoA reductase activity in CHO-K1 cells at a concentration of 1.0 uM; assay type: cell-based; settings: Cricetulus griseus
T1 sequence (whole entry): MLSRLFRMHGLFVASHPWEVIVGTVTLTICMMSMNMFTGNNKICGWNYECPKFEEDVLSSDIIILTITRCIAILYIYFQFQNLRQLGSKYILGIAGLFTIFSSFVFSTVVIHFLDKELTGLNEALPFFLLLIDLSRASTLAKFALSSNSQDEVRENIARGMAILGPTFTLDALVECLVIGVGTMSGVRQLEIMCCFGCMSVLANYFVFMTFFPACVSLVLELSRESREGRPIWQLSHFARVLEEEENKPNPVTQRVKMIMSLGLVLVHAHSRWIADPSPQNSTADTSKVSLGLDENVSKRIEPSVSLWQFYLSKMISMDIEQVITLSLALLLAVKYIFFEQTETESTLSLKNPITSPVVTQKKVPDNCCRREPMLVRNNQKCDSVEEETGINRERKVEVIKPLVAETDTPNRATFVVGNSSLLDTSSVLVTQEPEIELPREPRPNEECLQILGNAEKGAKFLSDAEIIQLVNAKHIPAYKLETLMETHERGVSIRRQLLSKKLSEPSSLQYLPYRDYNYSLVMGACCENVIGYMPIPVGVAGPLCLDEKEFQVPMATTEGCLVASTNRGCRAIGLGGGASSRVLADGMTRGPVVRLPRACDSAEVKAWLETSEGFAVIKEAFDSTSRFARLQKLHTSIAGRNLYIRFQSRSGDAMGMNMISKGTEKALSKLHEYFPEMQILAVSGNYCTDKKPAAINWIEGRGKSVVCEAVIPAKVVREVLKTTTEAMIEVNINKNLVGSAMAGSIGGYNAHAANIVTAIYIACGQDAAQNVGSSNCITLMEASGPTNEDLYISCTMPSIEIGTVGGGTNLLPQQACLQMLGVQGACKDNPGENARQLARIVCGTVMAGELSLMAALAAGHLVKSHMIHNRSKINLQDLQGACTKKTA
Procedure, shortened: (§1)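 CHO-K1 cells were exposed to the sterol at 0.0–2.5 μM. HMG-CoA reductase specific activity was measured in pmol min⁻¹ mg⁻¹ protein and expressed as % of the activity in sterol-free control cells. Assays were run in triplicate, with variation given as SD.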

[3] = target: 3-hydroxy-3-methylglutaryl-coenzyme A reductase (Cricetulus griseus) (UniProt P00347); experiment: % control of HMG-CoA reductase activity in CHO-K1 cells at a concentration of 0.0 uM
[4] = target: T1, 3-hydroxy-3-methylglutaryl-coenzyme A reductase (Homo sapiens); experiment: % control of HMG-CoA reductase activity in CHO-K1 cells at a concentration of 0.25 uM; assay type: cell-based; settings: Cricetulus griseus
Procedure, shortened: as §1

[5] = target: T1, 3-hydroxy-3-methylglutaryl-coenzyme A reductase (Homo sapiens); experiment: % control of HMG-CoA reductase activity in CHO-K1 cells at a concentration of 2.5 uM; assay type: cell-based; settings: Cricetulus griseus
Procedure, shortened: as §1

[6] = target: T1, 3-hydroxy-3-methylglutaryl-coenzyme A reductase (Homo sapiens); experiment: % control of HMG-CoA reductase activity in CHO-K1 cells at a concentration of 0.5 uM; assay type: cell-based; settings: Cricetulus griseus
Procedure, shortened: as §1

Sequence of 3-hydroxy-3-methylglutaryl-coenzyme A reductase (Cricetulus griseus) (P00347 whole entry, looked up): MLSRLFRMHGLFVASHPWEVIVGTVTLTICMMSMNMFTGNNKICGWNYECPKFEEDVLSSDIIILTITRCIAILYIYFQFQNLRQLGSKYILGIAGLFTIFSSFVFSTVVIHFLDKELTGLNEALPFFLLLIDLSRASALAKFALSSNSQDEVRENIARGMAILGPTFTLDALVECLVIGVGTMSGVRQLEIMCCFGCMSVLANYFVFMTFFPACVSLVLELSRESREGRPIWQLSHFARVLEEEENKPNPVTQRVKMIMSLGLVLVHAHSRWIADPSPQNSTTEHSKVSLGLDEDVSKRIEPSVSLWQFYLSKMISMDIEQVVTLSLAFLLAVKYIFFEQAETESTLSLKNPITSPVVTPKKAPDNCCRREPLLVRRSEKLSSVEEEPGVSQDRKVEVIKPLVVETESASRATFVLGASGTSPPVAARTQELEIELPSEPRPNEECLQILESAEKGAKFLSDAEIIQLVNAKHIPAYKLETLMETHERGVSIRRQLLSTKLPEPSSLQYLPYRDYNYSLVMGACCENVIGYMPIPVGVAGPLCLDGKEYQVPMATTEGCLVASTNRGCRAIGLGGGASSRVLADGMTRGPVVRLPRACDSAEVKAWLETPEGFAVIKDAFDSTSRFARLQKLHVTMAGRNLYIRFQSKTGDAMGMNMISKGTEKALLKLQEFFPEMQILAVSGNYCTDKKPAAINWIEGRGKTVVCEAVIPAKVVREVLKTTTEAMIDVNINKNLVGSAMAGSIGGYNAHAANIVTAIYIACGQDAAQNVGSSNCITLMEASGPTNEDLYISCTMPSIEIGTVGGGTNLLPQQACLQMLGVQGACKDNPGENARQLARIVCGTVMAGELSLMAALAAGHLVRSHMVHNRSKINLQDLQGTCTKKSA

CC(C)CCC[C@@H](C)[C@H]1CC(=O)C2=C3CC[C@H]4C[C@@H](O)CC[C@]4(C)[C@H]3CC[C@@]21C
Control [1]: 61.9% | Control [2]: 35.8% | Control [3]: 100% | Control [4]: 52.1% | Control [5]: 24.4% | Control [6]: 42.2%

C[C@H](CCCC(C)(C)O)C1CC(=O)C2=C3CCC4CC(O)CCC4(C)C3CCC21C (some centres not stated)
Control [1]: 63.4% | Control [2]: 34.2% | Control [3]: 100% | Control [4]: 33.5% | Control [5]: 21.5% | Control [6]: 32.2%
